≈ marks a conversion by molar mass, not a printed value.
What was measured:
Rattus norvegicus [1] = experiment: Antiischemic effect in Sprague-Dawley rat focal ischemic sroke model assessed as reduction of infract size in brain at 0.001 mg/kg, ip after 24 hrs under pre-ischemic conditions; type: functional; set-up: scale not given: the % may be the effect or the level left; details: route intraperitoneal
Method in brief: (§1)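 Rat MCAO with 2 h ischemia and 22 h reperfusion, pre-ischemic regimen. Compound was given ip three times: 3 h and 1 h before, and 1 h after, MCA occlusion. Brains were removed 24 h after ischemia, cut into seven slices, and stained with TTC. Infarct volume was measured by computer-assisted planimetry and expressed as % reduction versus vehicle-treated rats.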

Enterococcus faecalis = experiment: Antibacterial activity against Enterococcus faecalis ATCC 29212 after 16 to 18 hrs by agar dilution method; type: functional
Method in brief: (§2)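 Agar dilution MIC following CLSI guidance. E. faecalis was grown on Brain–Heart Infusion agar and the other strains on Mueller Hinton agar. Compounds were diluted in DMSO or 0.1 M NaOH in twofold steps to give final concentrations of 0.06–128 µg/mL. Inocula of 10^4 cfu/spot were incubated 16–18 h at 36 °C in ambient air. MIC was taken as the lowest concentration preventing visible growth.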

Bacillus subtilis = experiment: Antimicrobial activity against Bacillus subtilis ATCC 6633 after 16 to 18 hrs by agar dilution method; type: functional
Method in brief: (§3)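 Agar dilution MIC per CLSI on Mueller Hinton agar. Stocks were diluted in DMSO or 0.1 M NaOH as a twofold series, with final concentrations 0.06–128. Plates were spotted at 10⁴ cfu/spot and incubated in ambient air at 36 °C for 16–18 h. MIC was the lowest concentration that prevented visible growth.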

Staphylococcus aureus = experiment: Antibacterial activity against Staphylococcus aureus ATCC 25923 after 16 to 18 hrs by agar dilution method; type: functional; method in brief: as §2
Rattus norvegicus [2] = experiment: Antiischemic effect in Sprague-Dawley rat focal ischemic sroke model assessed as reduction of infract size in brain at 0.01 mg/kg, ip after 24 hrs under post-ischemic conditions; set-up: scale not given: the % may be the effect or the level left; details: route intraperitoneal
Rattus norvegicus [3] = experiment: Cardioprotective effect in Sprague-Dawley rat myocardial infarction model assessed as reduction of infract size in heart at 0.001 mg/kg, ip; type: functional; set-up: scale not given: the % may be the effect or the level left; details: route intraperitoneal
Method in brief: (§4)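 Male Sprague–Dawley rats (260–290 g) were anesthetized with ketamine ([…]) and xylazine (5 mg/kg). A single ip dose was given 1 h before regional myocardial ischemia (30 min), followed by 3 h reperfusion. After 1% Evans blue, the left ventricle was cut into two slices and stained with TTC. Infarct size was expressed as % of area at risk versus vehicle, using Student's t-test (P < 0.05).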

Rattus norvegicus [4] = experiment: Cardioprotective effect in Sprague-Dawley rat myocardial infarction model assessed as reduction of infract area in heart at 0.001 mg/kg, ip; type: functional; set-up: scale not given: the % may be the effect or the level left; details: route intraperitoneal; method in brief: as §4
Rattus norvegicus [5] = experiment: Cardioprotective effect in Sprague-Dawley rat myocardial infarction model assessed as reduction of infract area in heart at 0.1 mg/kg, ip; type: functional; set-up: scale not given: the % may be the effect or the level left; details: route intraperitoneal; method in brief: as §4
Enterobacter cloacae = experiment: Antibacterial activity against Enterobacter cloacae ATCC 13047 after 16 to 18 hrs by agar dilution method; type: functional
Rattus norvegicus [6] = experiment: Antiischemic effect in Sprague-Dawley […] sroke model assessed as reduction of infract size in brain at 0.1 mg/kg, ip after 24 hrs under pre-ischemic conditions; type: functional; set-up: scale not given: the % may be the effect or the level left; details: route intraperitoneal; method in brief: as §1
Rattus norvegicus [7] = experiment: Cardioprotective effect in Sprague-Dawley rat myocardial infarction model assessed as reduction of infract area in heart at 0.01 mg/kg, ip; type: functional; set-up: scale not given: the % may be the effect or the level left; details: route intraperitoneal; method in brief: as §4
Rattus norvegicus [8] = experiment: Cardioprotective effect in Sprague-Dawley rat myocardial infarction model assessed as reduction of infract size in heart at 0.01 mg/kg, ip; type: functional; set-up: scale not given: the % may be the effect or the level left; details: route intraperitoneal; method in brief: as §4
SH-SY5Y [9] = experiment: Enhancement of cell viability of human SH-SY5Y cells at 0.1 uM after 24 hrs by MTS assay relative to control; type: functional
Method in brief: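 SH-SY5Y neuroblastoma cells were grown in 1:1 EMEM/F12K with 10% heat-inactivated FBS at 37 °C, 5% CO2. After 1 day, cells were pretreated with compound at 0.1 µM for 2 h, then exposed to 200 µM H2O2 for 24 h. Viability was read by MTS (3 h, 37 °C, OD 490 nm) as a percentage of control. At least two independent experiments, each in triplicate.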

[10] = test system: Staphylococcus epidermidis; experiment: Antibacterial activity against Staphylococcus epidermidis ATCC 12228 after 16 to 18 hrs by agar dilution method; type: functional; method in brief: as §2
Rattus norvegicus [11] = experiment: Antiischemic effect in Sprague-Dawley rat focal ischemic sroke model assessed as reduction of infract size in brain at 0.01 mg/kg, ip after 24 hrs under pre-ischemic conditions; type: functional; set-up: scale not given: the % may be the effect or the level left; details: route intraperitoneal; method in brief: as §1
Serratia marcescens = experiment: Antibacterial activity against Serratia marcescens ATCC 27117 after 16 to 18 hrs by agar dilution method; type: functional; method in brief: as §3
Escherichia coli = experiment: Antibacterial activity against Escherichia coli ATCC 25922 after 16 to 18 hrs by agar dilution method; type: functional; method in brief: as §2
SH-SY5Y [12] = experiment: Cell viability of human SH-SY5Y cells at 0.1 uM after 24 hrs by MTS assay; type: functional
Method in brief: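 SH-SY5Y cells were grown in 1:1 EMEM/F12K with 10% heat-inactivated FBS at 37 °C and 5% CO₂. One day after plating, cells were pretreated with compound for 2 h, then exposed to hydrogen peroxide for 24 h. MTS reagent was added for 3 h at 37 °C and OD read at 490 nm. Viability is % of control, from at least two independent experiments in triplicate.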

| Structure (SMILES) | MIC (Enterococcus faecalis) [µg/mL] | MIC (Bacillus subtilis) [µg/mL] | MIC (Staphylococcus aureus) [µg/mL] | MIC [10] [µg/mL] | MIC (Serratia marcescens) [µg/mL] | Activity (SH-SY5Y [12]) [%] | further results |
| --- | --- | --- | --- | --- | --- | --- | --- |
| O=C(O)c1cn(C2CC2)c2cc(N3CCNCC3)ccc2c1=O | 64 (≈ 204 µM) | 8 (≈ 25.5 µM) | 32 (≈ 102 µM) | 16 (≈ 51.1 µM) | 4 (≈ 12.8 µM) | 61.7 | Activity (Rattus norvegicus [1]): 9.6%; Activity (Rattus norvegicus [2]): 8.9%; Activity (Rattus norvegicus [3]): 14.2%; Activity (Rattus norvegicus [4]): 62.1%; Activity (Rattus norvegicus [5]): 78.3%; MIC (Enterobacter cloacae): 1 µg/mL (≈ 3.19 µM); Activity (Rattus norvegicus [6]): 5.3%; Activity (Rattus norvegicus [7]): 53.1%; Activity (Rattus norvegicus [8]): 26.6%; Activity (SH-SY5Y [9]): 42%; Activity (Rattus norvegicus [11]): 32.1%; MIC (Escherichia coli): 0.5 µg/mL (≈ 1.6 µM) |
| Cc1c(C(=O)O)c(=O)c2cc(F)c(N3CCNCC3)cc2n1C1CC1 |  |  |  |  |  | 49.9 |  |
| O=C(O)c1cn(C2CC2)c2ccc(F)cc2c1=O |  |  |  |  |  | 45.1 |  |
| O=C(O)c1cn(C2CC2)c2cc(C3CCNCC3)c(F)cc2c1=O |  |  |  |  |  | 42.4 |  |
| O=C(O)c1cn(C2CC2)c2cc(N3CCCCC3)c(F)cc2c1=O |  |  |  |  |  | 44.1 |  |
| O=C(O)c1cn(C2CC2)c2ccccc2c1=O |  |  |  |  |  | 39 |  |
| O=c1ccn(C2CC2)c2cc(N3CCNCC3)c(F)cc12 | 8 (≈ 27.8 µM) | 8 (≈ 27.8 µM) | 16 (≈ 55.7 µM) | 8 (≈ 27.8 µM) | 1 (≈ 3.48 µM) | 57.4 | MIC (Enterobacter cloacae): 0.5 µg/mL (≈ 1.74 µM); Activity (SH-SY5Y [9]): 33%; MIC (Escherichia coli): < 0.12 µg/mL |
| O=C(O)c1cn(C2CC2)c2cc(N3CCNCC3)c(F)cc2c1=S |  |  |  |  |  | 27.1 |  |
| O=C(O)c1cn(C2CC2)c2cc(N3CCNCC3)c(F)cc2c1=O [CIPROFLOXACIN] | 2 (≈ 6.04 µM) | 1 (≈ 3.02 µM) | 2 (≈ 6.04 µM) | 1 (≈ 3.02 µM) | 0.125 (≈ 0.377 µM) | 46.5 |  |

Source: ChEMBL document CHEMBL1143767, “Identification, biological activity, and mechanism of the anti-ischemic quinolone analog” (2007)
